The source made the active and inactive calls. No cut-off for these calls is given here.
Assays:
[1] = biological target: T1, NAD-dependent protein deacetylase sirtuin-3, mitochondrial (Homo sapiens, UniProt Q9NTG7); assay: Inhibition of human SIRT3 assessed as reduction in deacetylase activity using acetylated H3K9 as substrate preincubated for 15 mins followed by substrate addition and measured after 15 mins by UV-HPLC analysis
T1 sequence (Q9NTG7 whole entry): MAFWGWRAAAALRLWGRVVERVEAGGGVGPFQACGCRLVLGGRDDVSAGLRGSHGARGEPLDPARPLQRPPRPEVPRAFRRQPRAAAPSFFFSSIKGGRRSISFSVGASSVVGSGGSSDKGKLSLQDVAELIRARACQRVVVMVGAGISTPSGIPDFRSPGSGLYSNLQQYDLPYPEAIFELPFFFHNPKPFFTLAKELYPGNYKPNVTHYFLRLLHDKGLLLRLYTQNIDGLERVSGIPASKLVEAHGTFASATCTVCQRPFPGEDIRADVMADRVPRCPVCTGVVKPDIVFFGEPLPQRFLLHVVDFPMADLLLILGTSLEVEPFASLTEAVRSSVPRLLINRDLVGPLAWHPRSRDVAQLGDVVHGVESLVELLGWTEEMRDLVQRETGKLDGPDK

Homo sapiens = organism: Homo sapiens; assay: Selectivity ratio of IC50 for human SIRT1 to IC50 for recombinant human N-terminal His6-tagged/SUMO-fused SIRT2 (38 to 356 residues) expressed in Escherichia coli BL21
Method in brief: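 Purified human sirtuin (SIRT1 0.05 μM, SIRT2 0.2 μM) in 20 mM Tris, 1 mM NAD⁺, 1 mM DTT, pH 8.0 was preincubated with inhibitor (0.002–417 μM, duplicate, DMSO control) for 15 min at 37 °C. Acetyl-H3K9 peptide (10 μM) was then added, and the reaction ran at 37 °C (SIRT1 3 min, SIRT2 6 min; 10–18% conversion). It was quenched with HCl/acetic acid and analysed by reverse-phase HPLC with UV at 215/326 nm.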

[2] = biological target: T2, NAD-dependent protein deacetylase sirtuin-2 (Homo sapiens, UniProt Q8IXJ6); assay: Inhibition of recombinant human N-terminal His6-tagged/SUMO-fused SIRT2 (38 to 356 residues) expressed in Escherichia coli BL21 assessed as reduction in deacetylase activity using acetylated H3K9 as substrate preincubated for 15 mins followed by substrate addition and measured after 6 mins by UV-HPLC analysis
T2 sequence (Q8IXJ6 whole entry): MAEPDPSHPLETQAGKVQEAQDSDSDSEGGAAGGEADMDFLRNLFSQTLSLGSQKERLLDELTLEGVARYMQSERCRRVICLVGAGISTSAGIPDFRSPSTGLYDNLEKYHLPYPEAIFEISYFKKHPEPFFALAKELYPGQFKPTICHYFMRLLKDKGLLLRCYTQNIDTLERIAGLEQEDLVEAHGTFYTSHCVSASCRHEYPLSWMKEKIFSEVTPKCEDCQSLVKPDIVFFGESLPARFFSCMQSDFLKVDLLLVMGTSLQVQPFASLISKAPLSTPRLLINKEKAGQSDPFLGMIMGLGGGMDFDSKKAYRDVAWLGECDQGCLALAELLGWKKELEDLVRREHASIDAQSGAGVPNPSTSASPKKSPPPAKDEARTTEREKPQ

[3] = biological target: T3, NAD-dependent protein deacetylase sirtuin-1 (Homo sapiens, UniProt Q96EB6); assay: Inhibition of human SIRT1 deacetylase activity using acetylated H3K9 as substrate preincubated for 15 mins followed by substrate addition and measured after 3 mins by UV-HPLC analysis
T3 sequence (Q96EB6 whole entry): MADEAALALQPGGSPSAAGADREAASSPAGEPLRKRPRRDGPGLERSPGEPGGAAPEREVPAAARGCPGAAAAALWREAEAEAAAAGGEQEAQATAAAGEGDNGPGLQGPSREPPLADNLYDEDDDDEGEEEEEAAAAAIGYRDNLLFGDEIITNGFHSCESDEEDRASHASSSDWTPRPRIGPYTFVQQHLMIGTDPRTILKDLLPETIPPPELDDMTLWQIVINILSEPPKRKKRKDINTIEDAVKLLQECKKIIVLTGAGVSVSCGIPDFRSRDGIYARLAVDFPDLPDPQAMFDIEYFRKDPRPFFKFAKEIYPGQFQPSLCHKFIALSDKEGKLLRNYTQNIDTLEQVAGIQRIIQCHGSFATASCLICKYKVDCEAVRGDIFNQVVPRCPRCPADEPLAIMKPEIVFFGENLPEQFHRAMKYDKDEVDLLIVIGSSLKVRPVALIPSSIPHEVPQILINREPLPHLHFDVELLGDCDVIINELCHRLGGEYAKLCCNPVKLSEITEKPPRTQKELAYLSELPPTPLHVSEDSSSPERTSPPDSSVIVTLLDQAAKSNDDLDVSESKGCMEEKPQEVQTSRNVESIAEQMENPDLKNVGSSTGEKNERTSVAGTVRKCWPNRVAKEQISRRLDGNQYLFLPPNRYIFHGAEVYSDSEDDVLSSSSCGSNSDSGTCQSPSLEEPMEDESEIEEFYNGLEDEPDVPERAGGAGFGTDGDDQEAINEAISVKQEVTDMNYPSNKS

[4] = biological target: T4, NAD-dependent protein deacetylase sirtuin-1 (Homo sapiens) (UniProt Q96EB6); assay: Inhibition of SIRT1 in human HCT116 cells assessed as increase in acetylated p53 K382 level at 25 uM after 6 hrs by Western blot analysis; format: cell-based
T4 sequence (whole entry): T3 sequence (Q96EB6 whole entry)

[5] = biological target: T5, NAD-dependent protein deacetylase sirtuin-2 (Homo sapiens) (UniProt Q8IXJ6); assay: Inhibition of SIRT2 in human HCT116 cells assessed as increase in alpha-tubulin acetylation at 50 uM incubated for 6 hrs by DAPI staining-based laser scanning confocal microscopic analysis; format: cell-based
T5 sequence (whole entry): T2 sequence (Q8IXJ6 whole entry)
Method in brief: (§1)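 HCT116 cells were seeded at 400 000 on poly-D-lysine-coated glass-bottom dishes and grown 24 h. Cells were treated with DMSO or inhibitor for 6 h at 37 °C, fixed in ice-cold methanol, and blocked in TBS/0.1% Triton X-100/5% BSA. They were stained with anti-acetyl α-tubulin (1:100, overnight, 4 °C), then Cy3 anti-mouse, and mounted with DAPI. Imaging was by confocal microscopy.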

[6] = biological target: T5, NAD-dependent protein deacetylase sirtuin-2 (Homo sapiens); assay: Inhibition of SIRT2 in human HCT116 cells assessed as increase in alpha-tubulin acetylation at 25 uM incubated for 6 hrs by DAPI staining-based laser scanning confocal microscopic analysis; format: cell-based; method in brief: as §1
[7] = biological target: T4, NAD-dependent protein deacetylase sirtuin-1 (Homo sapiens); assay: Inhibition of SIRT1 in Trichostatin A treated human HCT116 cells assessed as increase in acetylated p53 K382 level after 6 hrs by Western blot analysis
Method in brief: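 HCT116 cells were seeded at 400 000 per well, grown 24 h, then cotreated with 400 nM TSA and inhibitor (25 μM, or 10–50 μM) for 6 h at 37 °C. Cells were lysed in 4% SDS buffer, pH 7.4. 50 μg of lysate was resolved by 12% SDS-PAGE and blotted for acetyl-p53 K382 antibody, with β-actin as loading control. Detection was by ECL.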

[8] = Cytotoxicity against human HME1 cells after 72 hrs by CellTiter-Blue assay; format: cell-based
Method in brief: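 Cells were seeded per well (HCT116 1000; MDA-MB-231, MDA-MB-468, NCI-H23, A549, SW948 2000; MCF7, BxPC-3, HME1 3000) and left 20 h at 37 °C. Inhibitor was added at 1–100 μM final for 72 h at 37 °C. CellTiter-Blue was then added for 4 h, and fluorescence was read at ex 560/em 590 nm.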

Compound	IC50 [1] [nM]	Ratio IC50 (Homo sapiens)	IC50 [2] [nM]	IC50 [3] [nM]	inhibition [4]	inhibition [5]	inhibition [6]	inhibition [7]	Activity [8]
CCCNC(=S)NCCCC[C@H](NC(=O)OCc1ccccc1)C(=O)Nc1cccc(O)c1	> 100000	–	> 100000	> 100000	inactive	inactive	inactive	–	–
NC(=O)C1CCCc2c1[nH]c1ccc(Cl)cc21 (configuration not stated)	–	–	–	–	Active	–	–	–	–
CCCCCCNC(=S)NCCCC[C@H](NC(=O)OCc1ccccc1)C(=O)Nc1ccccc1	–	–	640	30000	–	–	–	–	–
CCCCCCCNC(=S)NCCCC[C@H](NC(=O)OCc1ccccc1)C(=O)Nc1ccccc1	–	–	160	22000	–	–	–	–	–
CNC(=S)NCCCC[C@H](NC(=O)OCc1ccccc1)C(=O)Nc1cccc(O)c1	> 100000	–	> 100000	> 100000	–	–	–	–	–
CCCCCNC(=S)NCCCC[C@H](NC(=O)OCc1ccccc1)C(=O)Nc1cccc(O)c1	> 100000	34	1000	34000	Active	Active	Active	–	–
CCCCCCCCCCCCCC(=S)NCCCC[C@H](NC(=O)OCc1ccccc1)C(=O)Nc1ccccc1	> 100000	–	–	–	–	–	–	–	Non-Toxic

Continued by falling IC50 [2], values first:

IC50 [1] [nM]	Ratio IC50 (Homo sapiens)	IC50 [2] [nM]	IC50 [3] [nM]	inhibition [4]	inhibition [5]	inhibition [6]	inhibition [7]	Compound	Activity [8]
> 100000	8	120	1000	–	–	–	–	CCCCCCCCNC(=S)NCCCC[C@H](NC(=O)OCc1ccccc1)C(=O)Nc1cccc(O)c1	–
> 200000	–	81	> 200000	–	–	–	–	CCCCCCCCCCCCNC(=S)NCCCC[C@H](NC(=O)OCc1ccccc1)C(=O)Nc1ccccc1	–
> 100000	17	60	1000	–	–	–	–	CCCCCCCCCCCCNC(=S)NCCCC[C@H](NC(=O)OCc1ccccc1)C(=O)Nc1cccc(O)c1	–
> 100000	12	36	450	Active	Active	Active	Dose-dependent effect	CCCCCCCCCCNC(=S)NCCCC[C@H](NC(=O)OCc1ccccc1)C(=O)Nc1cccc(O)c1	–

— ChEMBL document CHEMBL4433206, “Novel Lysine-Based Thioureas as Mechanism-Based Inhibitors of Sirtuin 2 (SIRT2) with Anticancer Activity in a Colorectal Cancer Murine Model” (J Med Chem, 2019)
